Here are results for five compounds from ChEMBL document CHEMBL1124344, “5-Piperazinylalkyl-2(3H)-oxazolones with neuroleptic activity” (J Med Chem, 1989).

A word on the ED50: it is the dose that gives a 50% effect, or the effect in half of the subjects. A lower ED50 goes with greater potency. In general, inhibition in vivo refers to the relative decrease from the control value, in per cent.

Common to all, as to assay type: functional
The test system of assay [1] is Mus musculus. The experiment in a line: Inhibition of spontaneous locomotor activity, after 1 hour of peroral administration in mouse. To be noted: po. An outline of the steps:
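Mice in groups of five were dosed orally with gum arabic suspensions at 10 mL/kg after an overnight fast, with a vehicle control group. Locomotion was counted for 10 min in a photocell activity cage, in at least two groups per dose. ED50, by probit analysis, is the dose giving 50% inhibition against controls.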

The subject of assay [2] is Mus musculus. The experiment in a line: Inhibitory activity against tremorine-induced tremors, after 5 hour of peroral administration in mouse at dose 7.5 mg/kg. The note with it: route oral. In short, it runs like this: (§1)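 Male mice fasted overnight, dosed orally with arabic gum suspension (10 mL/kg) 1 or 5 h before test, vehicle controls included. Tremorine 20 mg/kg ip given 1 h after compounds; central (tremor) and peripheral (salivation) parasympathetic signs recorded. ED50 = dose protecting 50% of animals, by probit analysis.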

For assay [3], the system named is Mus musculus. The assay can be described thus: Inhibitory activity against tremorine-induced tremors, after 1 hour of peroral administration in mouse at dose 7.5 mg/kg. To be noted: route oral. In short, it runs like this:
as §1

The test system of assay [4] is Mus musculus. The assay can be described thus: Anticonvulsant activity against pentylenetetrazole-induced convulsions, after 5 hour of peroral administration in mouse at a dose of 40 mg/kg. To be noted: route oral. An outline of the steps: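 Male mice dosed orally (arabic gum, 10 mL/kg) 1 or 5 h before challenge with tryptamine 100 mg/kg iv, pentylenetetrazol 110 mg/kg ip, or maximal electroshock. Protection means no bilateral forepaw clonic seizures and head twitches (tryptamine) or no tonic hind-limb extension (others). ED50 protects 50% of mice.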

Assay [5] has as its system Mus musculus. The assay can be described thus: Activity of inclined screen in mouse, after 5 hour of peroral administration in mouse at a dose of 60 mg/kg. To be noted: route oral. In short, it runs like this: (§2)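 Male mice dosed orally (arabic gum suspension, 10 mL/kg, fasted overnight) 1 or 5 h before testing. Placed for 1 h on a wire screen bent at 60° to the horizontal. Ataxic or miorelaxed mice slide off. ED50 is the dose at which 50% of mice fall, by probit analysis. Ten animals per dose, with vehicle controls.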

In assay [6] the test system is Rattus norvegicus. The experiment in a line: Antagonistic activity against apomorphine-induced stereotypy, after 5 hour of peroral administration in rats at a dose of 100 mg/kg. To be noted: route oral. An outline of the steps: (§3)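 Male rats fasted overnight and given oral doses in arabic gum suspension (10 mL/kg) 1 h, or 1 and 5 h, before challenge. Apomorphine 3 mg/kg iv, with stereotypy observed 20 min later. ED50 is the dose inhibiting stereotypy in 50% of rats, per Janssen's method. Parenthetical entries give the maximal dose and percent activity.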

Assay [7] relates to Mus musculus. The experiment in a line: Anticonvulsant activity against electroshock-induced convulsions, after 1 hour of peroral administration in mouse at a dose of 40 mg/kg. The note with it: route oral. An outline of the steps:
(§4)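 Compounds were dosed as bases suspended in arabic gum at 10 mL/kg orally, after an overnight fast, with vehicle controls. Protection meant no bilateral forepaw clonic seizures or head twitches (tryptamine), or no tonic hind-limb extension (the other two). ED50 is the dose protecting 50%, by probit analysis.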

In assay [8] the test system is Mus musculus. The assay can be described thus: Inhibitory activity against tremorine-induced tremors, after 1 hour of peroral administration in mouse at dose 20 mg/kg. The note with it: route oral. In short, it runs like this:
as §1

In assay [9] the test system is Mus musculus. The assay can be described thus: Contractile activity in skeletal muscles, after 1 hour of peroral administration in mouse at dose 30 mg/kg. The note with it: Muscle tissue, route oral. In short, it runs like this:
(§5)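 Male mice were placed for 1 h on a 60° inclined wire screen just after dosing and 4 h later. In a second test, trained mice hung by the forepaws from a horizontal 1.8 mm wire 15 cm up; normal mice touch it with a hind paw within 2 s and stay ≥1 min. ED50 is the dose making 50% fall. Dosing was oral in gum arabic suspension at 10 mL/kg after an overnight fast.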

The subject of assay [10] is Mus musculus. The assay can be described thus: Anticonvulsant activity against pentylenetetrazole-induced convulsions, after 1 hour of peroral administration in mouse at a dose of 9.4 mg/kg. The note with it: route oral. An outline of the steps:
as §4

Assay [11] deals with Mus musculus. The assay can be described thus: Anticonvulsant activity against pentylenetetrazole-induced convulsions, after 1 hour of peroral administration in mouse at a dose of 20 mg/kg. To be noted: route oral. In short, it runs like this: as §4
For assay [12], the system named is Mus musculus. The experiment in a line: Inhibitory activity against tremorine-induced tremors, after 5 hour of peroral administration in mouse. The note with it: po.
The test system of assay [13] is Rattus norvegicus. The experiment in a line: Antagonistic activity against apomorphine-induced stereotypy, after 1 hour of peroral administration in rats at a dose of 100 mg/kg. To be noted: route oral. An outline of the steps:
as §3

The test system of assay [14] is Mus musculus. The experiment in a line: Effect on skeletal muscle tone, after 5 hour of peroral administration in mouse at a dose of 200 mg/kg. The note with it: Muscle tissue, route oral. An outline of the steps:
as §5

Assay [15] concerns Mus musculus. The experiment in a line: Anticonvulsant activity against electroshock-induced convulsions, after 5 hour of peroral administration in mouse at a dose of 100 mg/kg. The note with it: route oral. An outline of the steps:
as §4

The subject of assay [16] is Mus musculus. The assay can be described thus: Activity of inclined screen in mouse, after 1 hour of peroral administration in mouse at a dose of 100 mg/kg. To be noted: route oral. In short, it runs like this:
as §2

For assay [17], the system named is Mus musculus. The experiment in a line: Anticonvulsant activity against electroshock-induced convulsions, after 1 hour of peroral administration in mouse at a dose of 100 mg/kg. To be noted: route oral. An outline of the steps: as §4
Assay [18] relates to Mus musculus. The experiment in a line: Anticonvulsant activity against pentylenetetrazole-induced convulsions, after 1 hour of peroral administration in mouse at a dose of 100 mg/kg. The note with it: route oral. An outline of the steps: as §4
Assay [19] deals with Rattus norvegicus. The assay can be described thus: Inhibitory activity against norepinephrine-induced lethality, after 5 hour of peroral administration in rat at a dose of 40 mg/kg. The note with it: route oral. In short, it runs like this:
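Rats (80–90 g) dosed orally (arabic gum, 10 mL/kg) 1 or 5 h before norepinephrine 0.5 mg/kg iv, which kills unprotected rats within 30 min. ED50 is the dose protecting 50% of rats from lethality, by probit analysis.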

Assay [20] deals with Mus musculus. The assay can be described thus: Potentiation against pentobarbital-induced sleeping, after 1 hour of peroral administration in mouse at a dose of 100 mg/kg. To be noted: route oral. An outline of the steps: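 Female mice fasted overnight, dosed orally 1 or 5 h beforehand as arabic gum suspension, 10 mL/kg, with vehicle controls. Subhypnotic pentobarbital 10 mg/kg iv; 3 min later placed on back, effect scored as complete loss of righting reflex for at least 15 s. ED50 = dose producing this in 50% of mice, probit analysis.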

Assay [21] concerns Rattus norvegicus. The assay can be described thus: Activity to evoke catalepsy in rats, by administering perorally at a dose of 200 mg/kg. To be noted: route oral. An outline of the steps:
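Rats fasted overnight and given oral doses in arabic gum suspension (10 mL/kg), 1 h before screening or 1 and 5 h before profile testing. Forelegs placed on a horizontal bar 7 cm high, three times at 5-min intervals. Immobility of at least 15 s counts as catalepsy. ED50 is the dose giving catalepsy in 50% of rats, by probit analysis. Parenthetical entries give the maximal dose and percent activity.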

Assay [22] concerns Mus musculus. The assay can be described thus: Inhibitory activity against tremorine-induced salivation, after 5 hour of peroral administration in mouse at dose of 60 mg/kg. The note with it: route oral. An outline of the steps:
as §1

For assay [23], the system named is Mus musculus. The experiment in a line: Inhibitory activity against tremorine-induced tremors, after 1 hour of peroral administration in mouse at dose of 60 mg/kg. The note with it: route oral. In short, it runs like this:
as §1

Assay [24] concerns Mus musculus. The experiment in a line: Anticonvulsant activity against electroshock-induced convulsions, after 5 hour of peroral administration in mouse at dose of 100 mg/kg. The note with it: route oral. In short, it runs like this:
as §4

The subject of assay [25] is Mus musculus. The assay can be described thus: Anticonvulsant activity against electroshock-induced convulsions, after 1 hour of peroral administration in mouse at dose of 100 mg/kg. To be noted: route oral. An outline of the steps: as §4
The test system of assay [26] is Mus musculus. The experiment in a line: Effect on skeletal muscle tone, after 1 hour of peroral administration in mouse at dose of 200 mg/kg. The note with it: Muscle tissue, route oral. In short, it runs like this:
as §5

Assay [27] concerns Mus musculus. The experiment in a line: Anticonvulsant activity against pentylenetetrazole-induced convulsions, after 5 hour of peroral administration in mouse at dose of 100 mg/kg. To be noted: route oral. An outline of the steps:
as §4

The subject of assay [28] is Mus musculus. The assay can be described thus: Contractile activity in skeletal muscles, after 1 hour of peroral administration in mouse at dose of 0 mg/kg. To be noted: Muscle tissue, route oral. An outline of the steps:
as §5

For assay [29], the system named is Mus musculus. The assay can be described thus: Anticonvulsant activity against pentylenetetrazole-induced convulsions, after 1 hour of peroral administration in mouse at dose of 100 mg/kg. The note with it: route oral. An outline of the steps:
as §4

In the assay on Mus musculus [1], `CN(C)CCCN1c2ccccc2Sc2ccc(Cl)cc21` [CHLORPROMAZINE] came in with an ED50 of 2.9 mg/kg. The results for the inhibition in vivo at 7.5 mg/kg in the assay on Mus musculus [2] and with Mus musculus [3] were 15% and 0%, respectively.

`COc1ccccc1N1CCN(CCCC(=O)c2ccc(F)cc2)CC1` [FLUANISONE]: the inhibition in vivo at 40 mg/kg with Mus musculus [4] and with Mus musculus [7] was 0% each time. In the assay with Mus musculus [5], this compound came in with an inhibition in vivo at 60 mg/kg of 0%. The same compound had an inhibition in vivo at 100 mg/kg with Rattus norvegicus [6] of 0%.

`O=C(CCCN1CCC(O)(c2ccc(Cl)cc2)CC1)c1ccc(F)cc1` [HALOPERIDOL]: the inhibition in vivo at 20 mg/kg in the assay on Mus musculus [8] and in the assay on Mus musculus [11] was 0% each time. In addition, testing at 30 mg/kg in the assay with Mus musculus [9] gave an inhibition in vivo of 0%. In addition, the inhibition in vivo at 9.4 mg/kg in the assay on Mus musculus [10] stood at 0%. Further, it took a dose of 20 mg/kg to reach the 50% effect level in the assay on Mus musculus [12] (ED50).

For `O=c1[nH]c(-c2ccc(F)cc2)c(CCN2CCN(c3cc(Cl)cc(Cl)c3)CC2)o1` [LODIPERONE], the inhibition in vivo at 100 mg/kg in the assay with Rattus norvegicus [13] is 0%; with Mus musculus [15], 0%; in the assay on Mus musculus [16], 0%; with Mus musculus [17], 0%; in the assay with Mus musculus [18], 0%; in the assay on Mus musculus [20], 30%. Besides, the inhibition in vivo at 200 mg/kg in the assay on Mus musculus [14] and with Rattus norvegicus [21] was 0% in each case. The same compound gave an inhibition in vivo at 40 mg/kg with Rattus norvegicus [19] of 10%.

Take `COc1ccccc1N1CCN(CCc2oc(=O)[nH]c2-c2ccc(F)cc2)CC1` [ZOLOPERONE]: the results for the inhibition in vivo at 60 mg/kg with Mus musculus [22] and with Mus musculus [23] were 0% and 10%, respectively. Further, the inhibition in vivo at 100 mg/kg in the assay with Mus musculus [24], with Mus musculus [25], in the assay with Mus musculus [27] and with Mus musculus [29] was 0% in each case. 200 mg/kg produced 0% inhibition in vivo in the assay with Mus musculus [26]. Besides, in the assay with Mus musculus [28], it took a dose of 179 mg/kg to reach the 50% effect level (ED50).
